The values below come from ChEMBL document CHEMBL3580548, “Ervatamines A-I, Anti-inflammatory Monoterpenoid Indole Alkaloids with Diverse Skeletons from Ervatamia hainanensis” (J Nat Prod, 2015).

Active and inactive are the calls of the source. The rule behind the calls is not given here.

System in the first assay: not listed separately
Nature of the assay: Cytotoxicity against human 786-O cells by MTT assay. It counts as functional, cell-based. The following applies: 786-0.
`COC(=O)[C@@]12C[C@H]3C[C@H](C(C)=O)[C@@H]1N(CCc1c2[nH]c2ccccc12)C3` yielded a half-maximal inhibitory concentration (IC50) of 27.3 µM.

The test system of a further assay is RAW264.7. The experiment in a line: Anti-inflammatory activity in mouse RAW264.7 cells assessed as LPS-stimulated inhibition of nitric oxide production incubated simultaneously with LPS for 24 hrs by Griess reagent based assay. The class given is functional, cell-based.
Conditions: not given
The gist of the method:
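RAW264.7 cells grown in RPMI 1640 with 10% heat-inactivated FBS, penicillin 100 U/mL and streptomycin 100 μg/mL; 1 × 10^5 cells/well allowed to adhere 2 h at 37 °C, 5% CO2. Cells exposed to 1 μg/mL LPS for 24 h with or without compounds across a concentration range. Indomethacin as positive control. Nitrite in supernatant measured by Griess reagent. Run in triplicate; IC50 reported.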
As for `COC(=O)[C@@]12C[C@H]3C[C@H](C(C)=O)[C@@H]1N(CCc1c2[nH]c2ccccc12)C3`, the inhibition entry was “Active”.
Regarding `CC[C@H]1C[C@@H]2C[C@@]3(C(=O)OC)c4[nH]c5ccccc5c4CCN(C2CO)[C@@H]13` (some centres not stated), the inhibition entry is “Active”.
Still for that read-out and setting: then `CC[C@H]1C[C@@H]2C[C@@]3(C(=O)OC)c4[nH]c5ccccc5c4CCN(C2CC(C)=O)[C@@H]13` (some centres not stated), with “Active”; and `COC(=O)[C@@]12C[C@H]3C[C@H]([C@H](C)O)[C@@H]1N(Cc1c2n(C=O)c2ccccc12)C3`, with “inactive”; and `C/C=C1/C[N@+]2(C)CCc3c([nH]c4ccccc34)C(CO)(C(=O)[O-])[C@H]1CC2` (some centres not stated), with “inactive”.
Regarding `COC(=O)[C@@]12C[C@@H]3C[C@@H](C(C)O)[C@@H]1N(CC[C@]21Nc2ccccc2C1=O)C3` (some centres not stated), the inhibition entry was “inactive”.
Turning to `C/C=C1/C[N@+]2(C)CCc3c([nH]c4ccccc34)[C@H](C(=O)[O-])[C@H]1CC2`, the inhibition result is “inactive”.
With `C/C=C1/C[N@+]2(C)CCc3c([nH]c4ccccc34)[C@@H](C(=O)[O-])[C@H]1CC2`, the inhibition result is “inactive”.
Still for that read-out and setting: to `COC(=O)[C@@]12C[C@H]3C[C@H]([C@H](C)O)[C@@H]1N(CCc1c2[nH]c2ccccc12)C3CC(C)=O` (some centres not stated) belongs “Active”; to `C[C@H](O)[C@@H]1C[C@H]2C[C@H]3c4[nH]c5ccccc5c4CCN(C2)[C@@H]13`, “Active”.
On to `COC(=O)[C@]12C[C@@H]3CN(CCc4c1[nH]c1ccccc41)[C@H]2[C@@H]([C@H](C)O)C3O` (some centres not stated), for which the inhibition entry was “Active”.
Same read-out and setting: then `C[N@@+]12CCc3c([nH]c4ccccc34)[C@](CO)(C(=O)[O-])[C@@H](CC1)/C(=C\CO)C2`, with “inactive”.

The assay is the same for the next values; noted with them: RAW264.7, 24 h.
As for `CC[C@H]1C[C@@H]2CN3CCc4c([nH]c5ccccc45)[C@](C(=O)OC)(C2)[C@H]13` [CORONARIDINE], the IC50 was determined as 25.5 µM.
Still for that read-out and setting: then `CC[C@@]1(O)CC2[C@H]3C(C(=O)OC)=C4Nc5ccccc5C45CCN([C@H]25)[C@H]31` (some centres not stated), with 41.5 µM.
Still for that read-out and setting: to `COc1ccc2c(c1)c(CC(=O)O)c(C)n2C(=O)c1ccc(Cl)cc1` [INDOMETHACIN] belongs 42.6 µM.

The subject of the next assay is HL-60. The experiment in a line: Cytotoxicity against human HL60 cells by MTT assay.
Conditions: not given
It counts as functional, cell-based.
As for `COC(=O)[C@@]12C[C@H]3C[C@H](C(C)=O)[C@@H]1N(CCc1c2[nH]c2ccccc12)C3`, the midpoint of inhibition, the IC50, lay at 48.5 µM.
